# From ChEMBL document CHEMBL4613302, “Synthesis and Antiproliferative Activity of Nitric Oxide-Donor Largazole Prodrugs” (ACS Med Chem Lett, 2020)
# Calls of active or inactive are those of the source. No cut-off for these calls is given here.
# Key:
# IMR-32 [1] = assay: Antiproliferative activity against human IMR32 cells assessed as reduction in cell viability incubated for 24 hrs by MTT assay; type: functional, cell-based; settings: IMR-32, 24 h
# Outline: (§1)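 Growth inhibition was read at 24, 48 and 72 h in U-2OS, Caco-2 and IMR-32 cells. EC50 values are the mean of n = 3 independent experiments ± SEM.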
# U2OS [2] = assay: Antiproliferative activity against human U2OS cells assessed as reduction in cell viability incubated for 24 hrs by MTT assay; type: functional, cell-based; outline: as §1
# U2OS [3] = assay: Antiproliferative activity against human U2OS cells assessed as reduction in cell viability incubated for 72 hrs by MTT assay; type: functional, cell-based; outline: as §1
# Caco-2 [4] = assay: Antiproliferative activity against human Caco2 cells assessed as reduction in cell viability incubated for 24 hrs by MTT assay; type: functional, cell-based; settings: Caco-2, 24 h; outline: as §1
# [5] = Induction of NO production in PBS buffer at 0.1 mM in presence of L-cysteine measured for 1 to 24 hrs by Griess method; type: functional
# Outline: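 Griess assay for NO release: each compound at 0.1 mM in 50 mM phosphate buffer, pH 7.4, at 37 °C, with l-cysteine at 0.5 mM and at 5 mM. Nitrite yield is given as % of the initial compound concentration at 1 h, 5 h and 24 h. Values are the average of three independent experiments.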
# [6] = Induction of NO production in PBS buffer at 0.1 mM measured for 1 to 24 hrs by Griess method; type: functional
# Outline: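 Compound at 0.1 mM in 50 mM phosphate buffer, pH 7.4, incubated at 37 °C without l-cysteine. Released NO was measured as nitrite by the Griess method and given as % of the initial compound concentration at 1, 5 and 24 h. Values are the average of three independent experiments.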
# Caco-2 [7] = assay: Antiproliferative activity against human Caco2 cells assessed as reduction in cell viability incubated for 48 hrs by MTT assay; type: functional, cell-based; settings: Caco-2, 48 h; outline: as §1
# U2OS [8] = assay: Antiproliferative activity against human U2OS cells assessed as reduction in cell viability incubated for 48 hrs by MTT assay; type: functional, cell-based; outline: as §1
# [9] = Chemical stability of compound in DMSO assessed as compound hydrolysis at 500 ug/ml measured upto 24 hrs by HPLC-UV/MS analysis; type: physicochemical
# IMR-32 [10] = assay: Antiproliferative activity against human IMR32 cells assessed as reduction in cell viability incubated for 48 hrs by MTT assay; type: functional, cell-based; settings: IMR-32, 48 h; outline: as §1
# Caco-2 [11] = assay: Antiproliferative activity against human Caco2 cells assessed as reduction in cell viability incubated for 72 hrs by MTT assay; type: functional, cell-based; settings: Caco-2, 72 h; outline: as §1
# [12] = Stability of compound in human plasma assessed as compound hydrolysis at 500 ug/ml measured upto 24 hrs by HPLC-UV/MS analysis; type: ADME, cell-free
# [13] = Chemical stability of compound in HEPES assessed as compound hydrolysis at 500 ug/ml measured upto 24 hrs by HPLC-UV/MS analysis; type: physicochemical
# IMR-32 [14] = assay: Antiproliferative activity against human IMR32 cells assessed as reduction in cell viability incubated for 72 hrs by MTT assay; type: functional, cell-based; settings: IMR-32, 72 h; outline: as §1
EC50 (U2OS [2]),EC50 (U2OS [3]),EC50 (Caco-2 [4]),EC50 (Caco-2 [7]),EC50 (U2OS [8]),Stability [9],EC50 (Caco-2 [11]),Stability [12],Stability [13],Structure (SMILES),EC50 (IMR-32 [1]),Activity [5],Activity [6],EC50 (IMR-32 [10]),EC50 (IMR-32 [14])
1.95 µM,0.17 µM,11.2 µM,0.038 µM,0.309 µM,Stable,0.00813 µM,Stable,Stable,CC(C)[C@@H]1NC(=O)[C@]2(C)CSC(=N2)c2csc(n2)CNC(=O)C[C@@H](/C=C/CCSC(=O)CCCCO[N+](=O)[O-])OC1=O,0.0151 µM,Active,Active,0.0195 µM,0.012 µM
0.468 µM,1 µM,9.12 µM,0.00562 µM,0.741 µM,Stable,0.00447 µM,Stable,Stable,CC(C)[C@@H]1NC(=O)[C@]2(C)CSC(=N2)c2csc(n2)CNC(=O)C[C@@H](/C=C/CCSC(=O)CCC(CO[N+](=O)[O-])O[N+](=O)[O-])OC1=O (some centres not stated),0.0295 µM,Active,Active,0.0617 µM,0.0501 µM

Structure (SMILES),EC50 (U2OS [2]),EC50 (U2OS [3]),EC50 (Caco-2 [4]),EC50 (Caco-2 [7]),EC50 (U2OS [8]),Stability [9],EC50 (Caco-2 [11]),Stability [12],Stability [13],EC50 (IMR-32 [1]),Activity [5],Activity [6],EC50 (IMR-32 [10]),EC50 (IMR-32 [14])
CCCCCCCC(=O)SCC/C=C/[C@@H]1CC(=O)NCc2nc(cs2)C2=N[C@@](C)(CS2)C(=O)N[C@@H](C(C)C)C(=O)O1 [LARGAZOLE],20.4 µM,0.331 µM,> 10000 µM,0.759 µM,0.372 µM,,0.0145 µM,,,0.0347 µM,,,0.0302 µM,0.0123 µM
